Screens from PubChem BioAssay.
TRPC4 block: inhibitors of mouse TRPC4 channel, primary screen, Fluo4 calcium, HEK293 TRPC4beta/mu-opioid cells | DAMGO-evoked Fluo4 calcium flux; hits give low values | B-score at 10 µM | 0.39% of 300,000 active | Short transient receptor potential channel 4 (Mus musculus), Q9QUQ5;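 active = B-score over 3 SD under the library average, no early fluorescence shift, positive overall ratio signal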
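Material: HEK293 cells with stable TRPC4beta plus mu-opioid receptor expression; probe or stimulus: DAMGO in two steps, submaximal then maximal; technique: Fluo4 calcium fluorescence by kinetic imaging, 5 s 1 Hz baseline; measure: integrated fluorescence ratio relative to baseline, converted to per-well B score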
TRPC4 PAM: positive allosteric modulators of TRPC4, primary screen, cell-based, mouse TRPC4beta, HEK293 mu-opioid, Fluo-4 calcium. Short transient receptor potential channel 4 (Mus musculus), Q9QUQ5. DAMGO EC20, Fluo-4 Ca2+ flux; hits give high values. 0.42% of 310,000 active. B-score at 10 µM;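 active = B-score of calcium response area above 5 SD of library B-scores, with initial fluorescence ratio within 5 SD of library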
TRPC6 act: mouse TRPC6 channel activators, primary screen, cell-based, HEK293, membrane potential dye. Short transient receptor potential channel 6 (Mus musculus), Q61143. HEK293-TRPC6 membrane potential dye fluorescence; hits give high values. B-score at 10 µM. 0.13% of 310,000 active. AID 2550, 2010;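 active = B-score of the integrated fluorescence ratio above library mean plus 3 SD, and starting fluorescence ratio within library mean plus 5 SD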;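 also: higher score means more depolarization so channel activation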
Target sequence (Q61143 whole entry, looked up): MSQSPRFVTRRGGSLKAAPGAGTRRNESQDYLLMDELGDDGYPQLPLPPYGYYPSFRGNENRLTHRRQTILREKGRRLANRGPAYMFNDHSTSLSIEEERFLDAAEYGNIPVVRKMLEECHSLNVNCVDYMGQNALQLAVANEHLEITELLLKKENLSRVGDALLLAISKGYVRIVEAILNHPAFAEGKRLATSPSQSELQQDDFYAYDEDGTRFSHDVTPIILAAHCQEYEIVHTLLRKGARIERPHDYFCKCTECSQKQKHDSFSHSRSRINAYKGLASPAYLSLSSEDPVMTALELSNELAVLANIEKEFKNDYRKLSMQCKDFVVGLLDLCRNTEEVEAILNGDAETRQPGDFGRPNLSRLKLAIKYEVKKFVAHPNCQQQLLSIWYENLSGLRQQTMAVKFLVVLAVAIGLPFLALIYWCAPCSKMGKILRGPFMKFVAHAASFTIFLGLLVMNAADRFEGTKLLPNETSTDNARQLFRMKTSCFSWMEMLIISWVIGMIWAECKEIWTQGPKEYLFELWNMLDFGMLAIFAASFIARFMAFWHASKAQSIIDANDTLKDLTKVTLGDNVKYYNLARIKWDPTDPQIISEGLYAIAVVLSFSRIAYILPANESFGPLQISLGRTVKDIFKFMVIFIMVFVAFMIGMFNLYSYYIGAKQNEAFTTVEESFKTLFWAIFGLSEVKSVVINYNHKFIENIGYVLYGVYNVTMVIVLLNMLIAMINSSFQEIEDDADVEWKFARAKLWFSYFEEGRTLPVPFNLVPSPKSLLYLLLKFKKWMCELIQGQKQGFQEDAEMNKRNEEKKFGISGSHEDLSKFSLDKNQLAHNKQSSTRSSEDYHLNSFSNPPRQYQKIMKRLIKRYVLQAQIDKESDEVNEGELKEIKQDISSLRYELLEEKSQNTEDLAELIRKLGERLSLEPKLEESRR
TRPC4 act: activators of mouse TRPC4 channel, primary screen, Fluo4 calcium, HEK293 TRPC4beta/mu-opioid cells; Short transient receptor potential channel 4 (Mus musculus), Q9QUQ5; Fluo4 calcium fluorescence; hits give high values; B-score at 10 µM; 0.49% of 310,000 active;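 active = B-score above 5 SD of library B-scores, and initial fluorescence ratio not above library mean plus 5 SD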;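 also: positive B-score marks a calcium rise read as TRPC4 activation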
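Assay system: HEK293 stable line with TRPC4beta plus mu-opioid receptor; schedule: 45 min room-temperature Fluo4 loading, 110 s read; technique: kinetic Fluo4 calcium fluorescence; evaluation: integrated baseline-normalised fluorescence ratio, converted to per-well B score; controls: buffer (low) and maximal DAMGO (high)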
TRPC6 inhibitor: mouse TRPC6 channel inhibitors, primary screen, cell-based, HEK293, membrane potential dye. Short transient receptor potential channel 6 (Mus musculus), Q61143. ACh-evoked depolarization; hits give low values. B-score at 10 µM. 1.1% of 310,000 active;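 active = B-score under library mean minus 3 SD, initial fluorescence not abnormally high, positive integrated signal ratio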;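 also: B-score derived from integrated fluorescence ratio over the kinetic read; more negative B-score means stronger inhibition of depolarization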
TRPC4 sel inh 2: second check of whether TRPC6 inhibitors also affect mouse TRPC4; AID 2776; HEK293 TRPC4/MOR, membrane potential dye fluorescence; channel activated by saturating DAMGO dose; inhibition, % at 10 µM; shares compounds with TRPC6 inhibitor; 42% of 920 active;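 active = compounds whose fluorescence signal differed from control wells by over 3 SD, either direction, in both duplicate plates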
TRPC4 spec: mouse TRPC4 modulation by TRPC6 hits, confirmation, selectivity assay for TRPC6 inhibitor project, cell-based, HEK293 TRPC4/mu-opioid, membrane potential dye. AID 2777, 2010. membrane potential fluorescence. 61% of 920 active. shares compounds with TRPC6 inhibitor. activity change, negative = inhibition, % at 10 µM;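 active = rise or fall in signal beyond 3 SD of buffer-only wells in both replicate plates, either sign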;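 also: integrated kinetic ratio of fluorescence range over baseline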
HEK293 MPD ctr 2-1: nonspecific membrane potential effects, parental HEK293, confirmation, counter-screen for TRPC6 inhibitor project, cell-based, second counter screen; signal change vs control, % at 10 µM; 31% of 920 active; shares compounds with TRPC6 inhibitor; parental HEK293 membrane potential dye fluorescence; maximal acetylcholine challenge after compound addition;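 active = membrane potential signal moving either way by over 3 SD of the maximum-effect control, in both duplicate plates, meaning non-specific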
HEK293 MPD ctr-1: membrane potential modulation in parental HEK293, confirmation, counter-screen for TRPC6 inhibitor project, cell-based; parental HEK293 membrane potential dye fluorescence; shares compounds with TRPC6 inhibitor; membrane potential signal change, % at 10 µM; AID 2780, 2010; 60% of 920 active;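 active = membrane potential signal shifting up or down by more than 3 SD of buffer-only wells, on both duplicate plates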
HEK293 MPD ctr-2: parental HEK293 membrane potential modulation, confirmation, counter-screen for TRPC6 modulator project, cell-based | shares compounds with TRPC6 inhibitor | membrane potential dye fluorescence | membrane potential signal change, % at 10 µM | 51% of 2,400 active;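 active = membrane potential signal moves up or down beyond 5 SD from buffer-only wells, on both duplicate plates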
HEK293 MPD ctr 2-2: second counter-screen for TRPC6 modulators: effect in parental HEK293 cells; shares compounds with TRPC6 inhibitor; membrane potential dye fluorescence; after compound, maximal acetylcholine stimulation; 14% of 2,400 active; inhibition, % at 10 µM;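 active = membrane potential signal drops by more than 5 SD from the mean control signal, in both duplicate plates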
TRPC4 ctr mod: TRPC4 modulation by TRPC6 hit compounds, confirmation, selectivity assay for TRPC6 modulator project, cell-based, HEK293 TRPC4/mu-opioid, membrane potential dye, mouse | shares compounds with TRPC6 inhibitor | membrane potential fluorescence | percent change from control (negative = decrease, positive = increase), % at 10 µM | 69% of 2,400 active | AID 488927, 2010;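 active = membrane potential signal moved up or down beyond 5 SD of buffer control wells, in both duplicate plates, actives on both sides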
TRPC4 ctr inh 2: second selectivity test of TRPC6 modulators against mouse TRPC4; shares compounds with TRPC6 inhibitor; HEK293 TRPC4/mu-opioid, membrane potential dye fluorescence; stimulated with maximal-effect DAMGO; inhibition, % at 10 µM; 55% of 2,400 active; AID 488928;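 active = drop in membrane potential signal beyond 5 SD of the control wells in both duplicate plates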;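 also: TRPC4 counter screen for TRPC6 hits run under conditions tuned for TRPC6 not TRPC4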
TRPC6 block conf: mouse TRPC6 channel inhibitors, confirmation, HEK293 cells, membrane potential dye, duplicate; 43% of 3,300 active; inhibition, % at 10 µM; shares compounds with TRPC6 inhibitor; AID 488960, 2010; ACh-evoked depolarization;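 active = fluorescence ratio falls more than 5 SD below the full-stimulation control mean, in both duplicate runs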;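 also: integrated fluorescence ratio of peak minus minimum over baseline after agonist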
TRPC6 act confirm: mouse TRPC6 channel activators, confirmation, HEK293 cells, membrane potential dye, duplicate; shares compounds with TRPC6 inhibitor; HEK293-TRPC6 membrane potential dye fluorescence, FDSS; activation, % at 10 µM; 11% of 2,800 active; AID 488961, 2010;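 active = ratio signal rise beyond 5 SD above unstimulated control wells' mean, seen in both duplicate runs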
Hits are given with their value; n = inactive; x = no result given. Hits are enriched below; roughly 2.3% of the tested compounds scored in any of these assays.

SMILES	TRPC4 block	TRPC4 PAM	TRPC6 act	TRPC4 act	TRPC6 inhibitor	HEK293 MPD ctr-2	HEK293 MPD ctr 2-2	TRPC4 ctr mod	TRPC4 ctr inh 2	TRPC6 block conf	TRPC6 act confirm	others
CSc1nc2ccc(NC(=O)c3ccc(=O)n(C)n3)cc2s1	n	n	n	n	-5.1	n	n	n	n	n	n
Clc1ccc2c(c1)C(N1CCNCC1)=Nc1ccccc1O2	n	n	n	n	-5.1	n	n	8.0%	48.0%	n	n
Cc1cc(=O)c(C(=O)O)nn1-c1ccccc1Cl	n	n	n	n	n	x	x	x	x	x	x
S=C(NCCN1CCOCC1)N/N=C/c1c2ccccc2cc2ccccc12	n	n	n	n	-5.2	260%	n	-22%	n	n	n
Clc1ccc(CNCc2cccs2)c(Cl)c1	n	n	n	n	n	x	x	x	x	x	x
COC(=O)CSc1nc(-c2ccccc2)c2c(c1C#N)CCCC2	n	n	n	n	n	x	x	x	x	x	x
CSCCC(NC(N)=O)C(=O)Nc1ccc(F)c(Cl)c1 (stereo not given)	n	n	n	n	n	x	x	x	x	x	x
COc1ccc(NC(=O)Nc2c(C)n(C)n(-c3ccccc3)c2=O)c(OC)c1	n	n	n	n	-5	n	n	n	n	n	n
CCONc1ncnc2nonc12	n	n	n	n	n	x	x	x	x	x	x
CCOC(=O)Cc1csc(NC(=O)NC2(C(F)(F)F)Oc3ccc(Cl)cc3O2)n1 (stereo not given)	n	n	n	n	n	x	x	x	x	x	x
CC(Oc1ccc2c3c(c(=O)oc2c1)CCC3)C(=O)NC1CCN(Cc2ccccc2)CC1 (stereo not given)	n	n	n	n	-6.3	n	n	-14%	74%	58%	n
CCC(=O)Nc1cc(C(=O)OCc2ccc(C(=O)Oc3ccccc3)cc2)ccc1C	n	n	n	n	n	x	x	x	x	x	x
CN(C)CCCN(C(=O)c1ccc(S(=O)(=O)N2CCCCCC2)cc1)c1nc2c(F)cc(F)cc2s1	n	n	n	157	-5.2	n	n	20%	103%	n	n
COC(CNC(=O)c1ccc2c(c1)ncn2-c1ccc(F)cc1F)OC	n	n	n	n	-5	n	n	40%	72%	n	x
Cc1ccc(C(=O)OCCc2sc[n+](Cc3ccccc3)c2C)cc1	n	n	n	n	-9.4	x	x	x	x	80%	n	TRPC4 sel inh 2=n;TRPC4 spec=-12%;HEK293 MPD ctr 2-1=31%;HEK293 MPD ctr-1=-170%
COc1ccc(C(=O)Nc2ccnn2C2CCN(C(=O)c3cc(C)on3)CC2)cc1	n	n	n	n	n	x	x	x	x	x	x
CNC(=O)NC(=O)COc1ccc2oc3c(c2c1)CCCC3	n	n	n	n	n	x	x	x	x	x	x
COC(=O)CCC(=O)Nc1nnc(C(F)(F)F)s1	n	n	n	n	n	x	x	x	x	x	x
O=C(CN1CCCC1)N1c2ccccc2Sc2ccc(C(F)(F)F)cc21	n	n	n	n	-5.57	n	n	12.0%	n	53.0%	x
CC(C)N1C(=O)CCC1C(=O)NCc1ccccc1Cl (stereo not given)	n	n	n	n	n	x	x	x	x	x	x
COC(=O)C1CN(S(=O)(=O)c2ccccc2)CCN1S(=O)(=O)c1ccccc1 (stereo not given)	n	n	n	n	n	x	x	x	x	x	x
Cc1sc(NC(=O)c2ccccc2)c(C(=O)NCCN(C)C)c1C	n	n	n	148	-11	-161%	n	-31%	74%	62%	n
Cc1cc(NC(=O)CSc2ccc3nnc(-c4cccs4)n3n2)no1	n	n	n	n	-5.3	-159.0%	n	-35.5%	n	n	n
COc1ccc(OC)c(CCNC(=O)CCc2nnc3ccc(N4CCOCC4)nn23)c1	n	n	n	n	n	x	x	x	x	x	x
Cc1ccc(CN2CCN(C(=O)CC(C)C)CC2)cc1	n	n	n	n	n	x	x	x	x	x	x
SMILES	TRPC4 block	TRPC4 PAM	TRPC6 act	TRPC4 act	TRPC6 inhibitor	HEK293 MPD ctr-2	HEK293 MPD ctr 2-2	TRPC4 ctr mod	TRPC4 ctr inh 2	TRPC6 block conf	TRPC6 act confirm	others
CCOc1ccc(S(=O)(=O)NCCCn2ccnc2)cc1	n	n	n	n	n	x	x	x	x	x	x
Nc1c2c(nc3ccccc13)N(c1ccccc1)CC2	-6	n	n	n	-8	-130%	n	-40%	85%	48%	n
Cc1cc(C)n(-c2ccccc2C#N)n1	n	n	n	n	n	x	x	x	x	x	x
COc1cc(-c2noc(C)c2-c2ccc3[nH]ccc3c2)cc(OC)c1OC	n	n	n	n	n	x	x	x	x	x	x
Cc1ccc(-n2c(SCC(N)=O)nnc2-c2ccc(S(=O)(=O)N3CCCCC3)cc2)c(C)c1	n	n	n	n	-6	n	n	40%	n	41%	n
COCCn1nnnc1C(c1cccs1)N1CCN(c2nc3ccccc3s2)CC1 (stereo not given)	n	n	n	n	n	x	x	x	x	x	x
CC1C/C(=N/O)C(C)CN1 (stereo not given)	n	n	n	n	n	x	x	x	x	x	x
